Results published in ChEMBL document CHEMBL4184245, “Multiple-step, one-pot synthesis of 2-substituted-3-phosphono-1-thia-4-aza-2-cyclohexene-5-carboxylates and their corresponding ethyl esters” (Bioorg Med Chem Lett, 2018).
Calls of active or inactive are those of the source. The rule behind the calls is not given here.

Columns and labels:
RG2 [1] = assay: Induction of autophagy in rat RG2 cells assessed as increase in LC3-II level at 10 uM pre-incubated for 15 mins before bafilomycin-A1 addition and further incubated for 4 hrs by Western blotting method; type: functional, cell-based
RG2 [2] = assay: Induction of autophagy in rat RG2 cells assessed as increase in LC3-II level at 100 uM pre-incubated for 15 mins before bafilomycin-A1 addition and further incubated for 4 hrs by Western blotting method; type: functional, cell-based
[3] = Apparent permeability of the compound across apical side to basolateral side in human Caco2 cells at 10 uM incubated for 2 hrs by LC-MS/MS method; type: ADME, cell-based; details: Caco-2
Method in brief: (§1)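 Permeability was measured across Caco-2 epithelial monolayers.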

RG2 [4] = assay: Induction of autophagy in rat RG2 cells assessed as optimum compound level causing increase in LC3-II level pre-incubated for 15 mins before bafilomycin-A1 addition and further incubated for 4 hrs by Western blotting method; type: functional
Method in brief: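 Cells were tested at 1, 10 and 100 μM. The optimum concentration for autophagy stimulation was estimated from these few levels in preliminary single-series experiments.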

[5] = Apparent permeability of the compound across basolateral to apical side in human Caco2 cells at 10 uM incubated for 2 hrs by LC-MS/MS method; type: ADME, cell-based; details: Caco-2; method in brief: as §1
[6] = Efflux ratio in human Caco2 cells at 10 uM incubated for 2 hrs by LC-MS/MS method; type: ADME, cell-based; details: Caco-2

Structure (SMILES) | Activity (RG2 [1]) | Activity (RG2 [2]) | Papp A→B at 2 h, 10 µM [3] | Activity (RG2 [4]) | Papp B→A at 2 h, 10 µM [5] | efflux ratio at 2 h, 10 µM [6]
O=C(O)C1=CSC[C@@H](C(=O)O)N1 | Active | Active | – | – | – | –
CCCCCCC1=C(P(=O)(O)O)N[C@H](C(=O)OCC)CS1 | – | – | < 0.01 ×10⁻⁶ cm/s | 1 to 10 µM | < 0.01 ×10⁻⁶ cm/s | –
CC(C)C1=C(P(=O)(O)O)N[C@H](C(=O)O)CS1 | Active | inactive | – | – | – | –
CCCCC1=C(P(=O)(O)O)N[C@H](C(=O)O)CS1 | – | – | 1.1 ×10⁻⁶ cm/s | – | 0.35 ×10⁻⁶ cm/s | 0.33
CCOC(=O)[C@@H]1CSC(CC)=C(C(=O)O)N1 | – | – | – | >10 µM | – | –
CCCCCCC1=C(P(=O)(O)O)N[C@H](C(=O)O)CS1 | – | – | < 0.01 ×10⁻⁶ cm/s | – | < 0.01 ×10⁻⁶ cm/s | –
CCOC(=O)[C@@H]1CSC=C(C(=O)O)N1 | – | – | < 0.01 ×10⁻⁶ cm/s | – | < 0.01 ×10⁻⁶ cm/s | –
CCCCC1=C(P(=O)(O)O)N[C@H](C(=O)OCC)CS1 | – | – | < 0.01 ×10⁻⁶ cm/s | – | < 0.01 ×10⁻⁶ cm/s | –
